An excerpt weighted towards active compounds, which were near 3.9% of everything screened.
TIM10 inh – inhibits growth of TIM10 yeast strain | S. cerevisiae TIM10 strain growth, BacTiter-Glo luminescence, 24 h | inhibition, % at 10 µM | 330,000 compounds, 1.4% hits;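 active = inhibition of 40% or more at the single tested concentration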;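 note: wild-type TIM10 isogenic control strain grown at permissive 25 °C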
UPR CHOP act – apoptotic UPR (CHOP) activation; CHO-CHOP luciferase reporter, luminescence; percent of tunicamycin response over DMSO baseline; activation, % at 10 µM; 330,000 compounds, 0.34% hits; AID 449763;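 active = at 10 µM dose, activation of 40% or more, normalized to positive control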;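 note: 100% = tunicamycin at 10 µg/mL and 0% = DMSO alone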
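Assay system: CHO cells with stable CHOP pathway luciferase reporter; Buffer or medium: F12 plus 10% serum; Times: 16-18 h cell attachment, then 6 h compound exposure, 37 °C; Signal: luciferase luminescence; Read-out basis: percent activation relative to tunicamycin control; Control set: tunicamycin high control, DMSO low control.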
UPR XBP1 act – activators of adaptive arm of unfolded protein response (XBP1); CHO-XBP1 luciferase reporter, IRE1-XBP1 UPR activation, luminescence; percent of tunicamycin response, DMSO as zero; activation, % at 20 µM; 330,000 compounds, 0.33% hits; AID 463104;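 active = versus positive control, 20 µM dose yields 30% or more activation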;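 note: 100% = tunicamycin at 10 µg/mL and 0% = DMSO only wells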
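Material: IRE1-XBP1 luciferase reporter CHO line / Quantity: one thousand reporter cells per well / Buffer or medium: F12 with 10% serum / Compound: 20 µM single concentration, DMSO 1% / Times: 6 h treatment, 37 °C / Detection: Steady-Glo luciferase glow luminescence, 10 min after reagent addition / Benchmarks: tunicamycin high, DMSO low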
tim10-1 inh – inhibits growth of tim10-1 mutant yeast | S. cerevisiae tim10-1 ts strain growth, BacTiter-Glo, 24 h | inhibition, % at 20 µM | 330,000 compounds, 2.2% hits | AID 463190;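 active = inhibition of at least 40%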;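 note: mutant grown at 25 °C; 0% = DMSO wells with yeast and 100% = wells holding no yeast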
tim23-1 inh – growth inhibitors of tim23-1 mutant yeast | S. cerevisiae tim23-1 growth, BacTiter-Glo luminescence, 24 h | AID 463212 | inhibition, % at 20 µM | 330,000 compounds, 1.3% hits;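 active = growth inhibition of the mutant yeast at or above 50%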;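 note: temperature-sensitive mutant grown at 25 °C; plate controls were DMSO-treated mutant yeast for no effect and medium wells lacking yeast for full effect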
UPR CHOP confirm – confirmation of apoptotic unfolded protein response (CHOP) activators; CHO-CHOP cells, CHOP-luciferase reporter luminescence; percent of tunicamycin response, DMSO as zero; 1,000 compounds, 64% hits; activation, % at 10 µM; shares compounds with UPR CHOP act; in the data active = activation above about 33%;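 note: 0% = DMSO wells and 100% = tunicamycin 10 µg/mL wells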
An asterisk follows results filed as active; · = not tested or not shown.

SMILES | TIM10 inh | UPR CHOP act | UPR XBP1 act | tim10-1 inh | tim23-1 inh | UPR CHOP confirm
COc1ccc(CCN2CC(C(=O)N3CCCCCC3)CCC2=O)cc1 (configuration not stated) | -3 | 2 | -3 | 5 | 10 | ·
CCOc1ccc(N2CC(C(=O)Nc3ccc(S(=O)(=O)Nc4nccs4)cc3)CC2=O)cc1 (configuration not stated) | 3 | 0 | 2 | -13 | 6 | ·
C/C(CC1CC2=C(CC1(C)C)C(C)(C)CCC2)=N\NC(N)=S (configuration not stated) | 28 | 57* | 25 | 16 | 46 | 27
Cc1ccc2[nH]c(=O)c3cc(C(=O)NC(C)C)sc3c2c1 | 17 | 2 | 1 | -4 | 6 | ·
CCOC(=O)C(CC)(CC)C(=O)/C=C/c1cccc(Br)c1 | 16 | 54* | 3 | 29 | 29 | 70*
COc1cc(NC(=O)Cc2ccccc2)ccc1NC(=O)c1ccccc1 | 0 | 1 | -5 | 12 | 23 | ·
CCOc1c(OC(C)=O)ccc(/C=C/c2ccc3cccc(OC(C)=O)c3n2)c1[N+](=O)[O-] | 14 | 5 | 4 | 6 | 30 | ·
Cc1ccc(CNC(=O)CCNC(=O)c2ccco2)cc1 | -8 | 0 | 8 | -8 | 1 | ·
O=C(N/N=C/c1ccc(O)c(O)c1)NC12CC3CC(CC(C3)C1)C2 | -3 | 145* | 42* | 20 | 13 | 157*
C=CCn1c(=S)[nH]c2cc(C(=O)Nc3ccc(F)cc3)ccc2c1=O | -3 | 6 | 8 | 3 | -3 | ·
CC(C)CC(C(=O)NC(C)(C)C)N(Cc1ccccc1Cl)C(=O)c1snc(C(N)=O)c1N (configuration not stated) | 5 | 1 | -2 | 18 | 31 | ·
CC(=O)NCc1ccc(C(=O)CSc2nnc(C3CC3)n2C2CC2)cc1 | -4 | 1 | -2 | 12 | 12 | ·
Cc1ccc(-c2cc(NC(=O)CCl)n(-c3ccccc3)n2)cc1 | 14 | 82* | -1 | 25 | 35 | 99*
CCOC(=O)c1c(CSc2ccccc2)oc2ccc(O)cc12 | -40 | 0 | 8 | 12 | 4 | ·
COc1ccc(CCNC(=O)c2coc(=O)c(Br)c2)cc1 | 7 | 116* | -1 | 27 | 6 | 56*
CCc1nnc(NC(=O)c2nc(S(=O)(=O)Cc3ccccc3)ncc2Cl)s1 | 16 | 59* | -9 | 19 | 14 | 13
Cc1cccc(C)c1NC(=O)NC1(C(=O)NCC2CCCO2)CCCCC1 (configuration not stated) | -5 | 2 | -4 | 14 | 19 | ·
O=C(N/N=C(\c1ccccc1)c1ccccn1)c1cccc([N+](=O)[O-])c1 | 13 | 136* | 2 | 29 | 18 | 319*
CCCNC(=O)c1ccc(N2CCC3(CC2)CC(c2cccc(Br)c2)=NO3)c(NC(=O)c2ccc(Cl)c([N+](=O)[O-])c2)c1 | 15 | 26 | 8 | 13 | 14 | ·
CCOc1ccc2nc(SC3CC(=O)N(c4ccc(C)cc4)C3=O)sc2c1 (configuration not stated) | 12 | 45* | -7 | 10 | 19 | 65*
COC(=O)c1cc(=O)n(CCc2ccc(OC)c(OC)c2)c(=Nc2ccc(F)c(Cl)c2)s1 | 14 | 41* | 13 | 22 | 30 | 63*
CC(C)(C)c1ccc(OCc2ccc(C(=O)N/N=C/c3ccc(O)c(O)c3)cc2)cc1 | -3 | 41* | 20 | 11 | 9 | 27
Cc1ccc(Cn2ncc(Cl)c(Cl)c2=O)cc1 | 6 | 42* | 2 | 18 | 19 | 21
O=C(Nc1cnn(C23CC4CC(CC(C4)C2)C3)c1)c1cc(-c2ccccc2)on1 | -5 | -2 | 3 | -4 | 0 | ·
Cc1ccc(C)n1-c1ccc(NC(=O)c2ccccc2)cc1 | -9 | 6 | -5 | 13 | 26 | ·
O=S(=O)(c1ccc(S(=O)(=O)N2CCCC3(CCCCC3)C2)cc1)N1CCCCC1 | 0 | 52* | 20 | -5 | 2 | 2
Cc1nn(-c2ccccc2)c(OC(=O)c2cccs2)c1S(=O)(=O)c1ccc([N+](=O)[O-])cc1 | 8 | 3 | 0 | 0 | 18 | ·
N/C(=N\OC(=O)C1CCCCC1)c1ccncc1 | 14 | 1 | -3 | 19 | 11 | ·
COc1ccc(C(=O)NC(=S)NC(C)C)cc1Br | 18 | 1 | 3 | -4 | 40 | ·
